# Test results published in ChEMBL document CHEMBL5154669, “G-Quadruplex DNA as a Target in Pathogenic Bacteria: Efficacy of an Extended Naphthalene Diimide Ligand and Its Mode of Action” (J Med Chem, 2022).
# Activity calls are given as the source filed them. No cut-off for these calls is given here. Where a SMILES comes first, the peptide text is derived from it. Bridges are numbered along the chain shown (N, C = ends). [ ]: non-standard residue; d: D form. The star is where a group is joined. X1 = CC[C@H](C)CCCCC(=O)*; Orn = NCCC[C@H](N)C(=O)O; Dab = NCC[C@H](N)C(=O)O
# Key:
# [1] = system: Staphylococcus aureus; test: Antibacterial activity against Staphylococcus aureus LMG 8224 assessed as inhibition of bacterial growth incubated for 20 hrs by CLSI based broth microdilution method; format: functional
# How it was run: (§1)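 Broth microdilution in cation-adjusted Mueller-Hinton broth following CLSI guidelines. DMSO stocks were at 10 mM; compounds were twofold serially diluted over 128 to 2 μM. The inoculum was at 5 × 10⁵, prepared from colonies grown 20 h at 37 °C and adjusted to 0.5 McFarland. Plates ran 20 h at 37 °C with OD600 read-out. MIC was the lowest concentration inhibiting visible growth, in triplicate.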
# [2] = system: Enterococcus faecalis; test: Antibacterial activity against Enterococcus faecalis V583 assessed as inhibition of bacterial growth incubated for 20 hrs by CLSI based broth microdilution method; format: functional; how it was run: as §1
# [3] = system: Pseudomonas aeruginosa; test: Antibacterial activity against Pseudomonas aeruginosa LMG 6395 assessed as inhibition of bacterial growth incubated for 20 hrs by CLSI based broth microdilution method; format: functional; how it was run: as §1
# [4] = system: DNA; test: Stabilization of Staphylococcus aureus in G Quadruplex DNA GGGGCTAATTGGGGCTGGTGG assessed as melting at 10 uM incubated for 16 hrs temperature by […]; format: nucleic-acid assay
# How it was run: (§2)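 Readout was CD melting, not FRET: 2.5 μM oligonucleotide in 10 mM lithium cacodylate pH 7.4 with KCl set per sequence (initial Tm 60-70 °C). Annealed 95 °C 5 min, cooled to room temperature over 4 h, then ligand 10 μM (4 equiv) equilibrated 16 h at 20 °C. Ellipticity at 260 nm tracked every 0.1 °C, 20-95 °C at 5 °C/min; Tm by van't Hoff two-state fit.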
# [5] = system: DNA; test: Stabilization of Escherichia coli in G-quadruplex DNA GGT GGG GAG GGG TAA GGG G assessed as melting temperature at 10 uM incubated for 16 hrs by […]; format: nucleic-acid assay; how it was run: as §2
# [6] = system: DNA; test: Stabilization of Escherichia coli in G-quadruplex DNA GGG GCG GGG TGG GTT GG assessed as change in melting temperature at 10 uM incubated for 16 hrs by CD melting method
# [7] = system: DNA; test: Stabilization of Staphylococcus aureus in G-quadruplex DNA GGGTTTGGGGCGGCGGTTGG assessed as change in melting temperature at 10 uM incubated for 16 hrs by FRET method; format: nucleic-acid assay
# [8] = system: Klebsiella pneumoniae; test: Antibacterial activity against Klebsiella pneumoniae LMG 20218 assessed as inhibition of bacterial growth incubated for 20 hrs by CLSI based broth microdilution method; format: functional; how it was run: as §1
# [9] = system: DNA; test: Stabilization of Staphylococcus aureus in G-quadruplex DNA GGA AGG AGG GGT GAC AGG G assessed as change in melting temperature at 10 uM incubated for 16 hrs by […]; format: nucleic-acid assay; how it was run: as §2
# [10] = system: Bacillus cereus; test: Antibacterial activity against Bacillus cereus ATCC 14579 assessed as inhibition of bacterial growth incubated for 20 hrs by CLSI based broth microdilution method; format: functional; how it was run: as §1
# [11] = system: Acinetobacter baumannii; test: Antibacterial activity against Acinetobacter baumannii LMG 01041 assessed as inhibition of bacterial growth incubated for 20 hrs by CLSI based broth microdilution method; format: functional; how it was run: as §1
# [12] = system: Staphylococcus aureus; test: Antibacterial activity against Staphylococcus aureus LMG 10147 assessed as inhibition of bacterial growth incubated for 20 hrs by CLSI based broth microdilution method; format: functional; how it was run: as §1
# [13] = system: Klebsiella aerogenes; test: Antibacterial activity against Enterobacter aerogenes LMG 02094 assessed as inhibition of bacterial growth incubated for 20 hrs by CLSI based broth microdilution method; format: functional; how it was run: as §1
# [14] = system: Salmonella enterica; test: Antibacterial activity against Salmonella enterica LMG 07233 assessed as inhibition of bacterial growth incubated for 20 hrs by CLSI based broth microdilution method; format: functional; how it was run: as §1
# [15] = system: Staphylococcus aureus; test: Antibacterial activity against Staphylococcus aureus LMG 15975 assessed as inhibition of bacterial growth incubated for 20 hrs by CLSI based broth microdilution method; format: functional; how it was run: as §1
# [16] = system: Enterococcus faecalis; test: Antibacterial activity against Enterococcus faecalis LMG 16216 assessed as inhibition of bacterial growth incubated for 20 hrs by CLSI based broth microdilution method; format: functional; how it was run: as §1
# [17] = system: Escherichia coli; test: Antibacterial activity against Escherichia coli LMG 8223 assessed as inhibition of bacterial growth incubated for 20 hrs by CLSI based broth microdilution method; format: functional; how it was run: as §1
# [18] = system: DNA; test: Stabilization of Escherichia coli in G-quadruplex DNA GGG GCG GGG TGG GTT GG assessed as melting temperature at 10 uM incubated for 16 hrs by FRET method; format: nucleic-acid assay
# [19] = system: Enterobacter cloacae; test: Antibacterial activity against Enterobacter cloacae LMG 02783 assessed as inhibition of bacterial growth incubated for 20 hrs by CLSI based broth microdilution method; format: functional; how it was run: as §1
# [20] = system: Staphylococcus epidermidis; test: Antibacterial activity against Staphylococcus epidermidis Tu3298 assessed as inhibition of bacterial growth incubated for 20 hrs by CLSI based broth microdilution method; format: functional; how it was run: as §1
# [21] = system: Bacillus cereus; test: Antibacterial activity against Bacillus cereus ATCC 10987 assessed as inhibition of bacterial growth incubated for 20 hrs by CLSI based broth microdilution method; format: functional; how it was run: as §1
# [22] = system: DNA; test: Stabilization of Staphylococcus aureus in G-quadruplex DNA GGGTTTGGGGCGGCGGTTGG assessed as melting temperature at 10 uM incubated for 16 hrs by […]; format: nucleic-acid assay; how it was run: as §2
# [23] = system: DNA; test: Stabilization of Staphylococcus aureus in G-quadruplex DNA GGA AGG AGG GGT GAC AGG G assessed as melting temperature at 10 uM incubated for 16 hrs […]; format: nucleic-acid assay; how it was run: as §2
# [24] = system: Enterococcus faecium; test: Antibacterial activity against Enterococcus faecium LMG 11423 assessed as inhibition of bacterial growth incubated for 20 hrs by CLSI based broth microdilution method; conditions: LMG 11423, 20 h
# [25] = system: Enterococcus faecalis; test: Antibacterial activity against Enterococcus faecalis LMG 08222 assessed as inhibition of bacterial growth incubated for 20 hrs by CLSI based broth microdilution method; format: functional; how it was run: as §1
# [26] = system: Enterococcus faecium; test: Antibacterial activity against Enterococcus faecium LMG 16003 assessed as inhibition of bacterial growth incubated for 20 hrs by CLSI based broth microdilution method; format: functional; how it was run: as §1
# [27] = system: DNA; test: Stabilization of Staphylococcus aureus in G Quadruplex DNA GGGGCTAATTGGGGCTGGTGG assessed as change in melting temperature at 10 uM incubated for 16 hrs by […]; format: nucleic-acid assay; how it was run: as §2
# [28] = system: DNA; test: Stabilization of Escherichia coli in G-quadruplex DNA GGG GGA GGA GGA CGG GGG assessed as change in melting temperature at 10 uM incubated for 16 hrs by FRET method; format: nucleic-acid assay; conditions: in the assay text read “by CD melting method” for “by FRET method”; how it was run: as §2
# [29] = system: DNA; test: Stabilization of Escherichia coli in G-quadruplex DNA GGG GGA GGA GGA CGG GGG assessed as melting temperature at 10 uM incubated for 16 hrs by […]; format: nucleic-acid assay; how it was run: as §2
# [30] = system: DNA; test: Stabilization of Escherichia coli in G-quadruplex DNA GGT GGG GAG GGG TAA GGG G assessed as change in melting temperature at 10 uM incubated for 16 hrs by FRET method; format: nucleic-acid assay; conditions: in the assay text read “by CD melting method” for “by FRET method”; how it was run: as §2
# [31] = system: Enterococcus faecium; test: Bacteriolytic activity against Enterococcus faecium LMG 16003 incubated for 2 hrs; format: functional, organism-based
# How it was run: (§3)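 Cultures grown 20 h were washed three times in HEPES with 5% glucose, adjusted to OD600 0.5 and exposed at 37 °C. OD600 was followed every 15 min for 2 h. Controls for E. coli were polymyxin B (2 μM) and erythromycin (32 μM). Controls for Gram-positive strains were gramicidin S (2 μM) and chloramphenicol (16 μM). Cells were then spotted on cMHB agar, 20 h, 37 °C, in triplicate.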
# [32] = system: Bacillus cereus; test: Bacteriolytic activity against Bacillus cereus ATCC 10987 incubated for 2 hrs; format: functional, organism-based; how it was run: as §3
# [33] = system: Staphylococcus aureus; test: Bacteriolytic activity against Staphylococcus aureus LMG 8224 incubated for 2 hrs; format: functional, organism-based; how it was run: as §3
# [34] = system: Escherichia coli; test: Bacteriolytic activity against Escherichia coli LMG 8223 incubated for 2 hrs; format: functional, organism-based; how it was run: as §3
smiles,measurement,setting,value
CCCNc1cc2c3c(ccc4c3c1C(=O)N(CCCN(C)C)C4=O)C(=O)N(CCCN(C)C)C2=O,MIC,[1],128 µM
same,MIC,[2],32 µM
same,MIC,[3],> 128 µM
same,Tm,[4],77.6 °C
same,Tm,[5],72.2 °C
same,ΔTm,[6],14.3 °C
same,ΔTm,[7],14.9 °C
same,MIC,[8],> 128 µM
same,ΔTm,[9],12 °C
same,MIC,[10],64 µM
same,MIC,[11],64 µM
same,MIC,[12],128 µM
same,MIC,[13],64 µM
same,MIC,[14],> 128 µM
same,MIC,[15],128 µM
same,MIC,[16],32 µM
same,MIC,[17],> 128 µM
same,Tm,[18],78 °C
same,MIC,[19],> 128 µM
same,MIC,[20],128 µM
same,MIC,[21],64 µM
same,Tm,[22],74.3 °C
same,Tm,[23],76.2 °C
same,MIC,[24],16 µM
same,MIC,[25],64 µM
same,MIC,[26],16 µM
same,ΔTm,[27],16.6 °C
same,ΔTm,[28],22.8 °C
same,Tm,[29],92.8 °C
same,ΔTm,[30],12.2 °C
CC(C)C[C@@H]1NC(=O)[C@H](CCCN)NC(=O)[C@H](C(C)C)NC(=O)[C@@H]2CCCN2C(=O)[C@@H](Cc2ccccc2)NC(=O)[C@H](CC(C)C)NC(=O)[C@H](CCCN)NC(=O)[C@H](C(C)C)NC(=O)[C@@H]2CCCN2C(=O)[C@@H](Cc2ccccc2)NC1=O (cyclo(V[Orn]L[dF]PV[Orn]L[dF]P)),Activity,[31],Active
same,Activity,[32],Active
same,Activity,[33],Active
same,Activity,[34],Active
CC[C@H](C)CCCCC(=O)N[C@@H](CCN)C(=O)N[C@H](C(=O)N[C@@H](CCN)C(=O)N[C@H]1CCNC(=O)[C@H]([C@@H](C)O)NC(=O)[C@H](CCN)NC(=O)[C@H](CCN)NC(=O)[C@H](CC(C)C)NC(=O)[C@@H](Cc2ccccc2)NC(=O)[C@H](CCN)NC1=O)[C@@H](C)O (X1-[Dab]T[Dab][Dab][Dab][dF]L[Dab][Dab]T; lactam 4-C),Activity,[31],Active
same,Activity,[32],Active
same,Activity,[33],Active
same,Activity,[34],Active
